# In ChEMBL document CHEMBL1629690, “Development of hexadecyloxypropyl tenofovir (CMX157) for treatment of infection caused by wild-type and nucleoside/nucleotide-resistant HIV” (Antimicrob Agents Chemother, 2010):
# How the values were obtained:
# [1] = system: Human immunodeficiency virus 1; test: Antiviral activity against HIV1 isolate 061 harboring reverse transcriptase M41L/D67N/K70R/M184V/L210W/T215Y/K219E mutant gene by phenosense assay relative to wild type; format: functional
# In short: (§1)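 Recombinant-virus PhenoSense HIV assay run on a panel of 30 NRTI-resistant HIV-1 mutants and two wild-type viruses. Each virus is tested across increasing drug concentrations to give an inhibition curve and EC50. Fold change is the test recombinant EC50 divided by the EC50 of the drug-sensitive wild-type reference virus.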
# [2] = system: Human immunodeficiency virus 1; test: Antiviral activity against HIV1 isolate 192 harboring reverse transcriptase M41L/T215Y mutant gene by phenosense assay relative to wild type; format: functional; in short: as §1
# [3] = system: Human immunodeficiency virus 1; test: Antiviral activity against HIV1 isolate 071 harboring reverse transcriptase 65R/S68N/184V mutant gene by phenosense assay relative to wild type; format: functional; in short: as §1
# [4] = system: Human immunodeficiency virus 1; test: Antiviral activity against HIV1 isolate 063 harboring reverse transcriptase M41L/D67N/K70R/M184V/L210W/T215Y/K219E mutant gene by phenosense assay; format: functional, organism-based; conditions: Human immunodeficiency virus 1, isolate 063; in short: as §1
# [5] = system: Human immunodeficiency virus 1; test: Antiviral activity against HIV1 isolate 166 harboring reverse transcriptase L74V mutant gene obtained as site-directed mutant of NL4-3 by phenosense assay relative to wild type; format: functional; in short: as §1
# [6] = system: Human immunodeficiency virus 1; test: Antiviral activity against HIV1 isolate 160 harboring reverse transcriptase S68G/V75(I/T)/F77L/Y115F/F116Y /Q151M mutant gene by phenosense assay relative to wild type; format: functional; in short: as §1
# [7] = system: Human immunodeficiency virus 1; test: Antiviral activity against HIV1 isolate 203 harboring reverse transcriptase M41L/L210W/T215Y/M184V mutant gene by phenosense assay; format: functional, organism-based; conditions: Human immunodeficiency virus 1, isolate 203
# In short: (§2)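 PhenoSense HIV recombinant virus assay: patient-derived HIV-1 with major NRTI resistance mutations tested against increasing drug concentrations to give inhibition curves. EC50 is the concentration giving 50% inhibition. Fold change is the test recombinant EC50 divided by the EC50 of a drug-sensitive wild-type reference virus. Panel of 30 NRTI-resistant isolates plus two wild-type viruses.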
# [8] = system: Human immunodeficiency virus 1; test: Antiviral activity against HIV1 isolate 070 harboring reverse transcriptase 65R/S68G mutant gene by phenosense assay relative to wild type; format: functional; in short: as §1
# [9] = system: Human immunodeficiency virus 1; test: Antiviral activity against HIV1 isolate 180 harboring reverse transcriptase K65R mutant gene obtained as site-directed mutant of NL4-3 by phenosense assay relative to wild type; format: functional; in short: as §1
# [10] = system: Human immunodeficiency virus 1; test: Antiviral activity against HIV1 4755-5 harboring reverse transcriptase 41L/44D/67N/69D/118I/210W/215Y/184V mutant gene infected in human PBMC by ELISA; format: functional, organism-based; conditions: Human immunodeficiency virus 1, 4755-5
# In short: (§3)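 Fresh PBMCs pooled from at least two HIV- and HBV-seronegative donors, stimulated with PHA 4 μg/ml for 48–72 h and kept in rhIL-2 20 U/ml. Seeded at 5 × 10^4 cells/well and infected with RT-mutant HIV-1 clones at MOI ~0.1. Nine compound concentrations, triplicate wells, 7-day incubation. EC50 reported as mean ± SD of one to three independent experiments.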
# [11] = system: Human immunodeficiency virus 1; test: Antiviral activity against HIV1 isolate 194 harboring reverse transcriptase M41L/T215Y/M184V mutant gene by phenosense assay; format: functional, organism-based; conditions: Human immunodeficiency virus 1, isolate 194; in short: as §1
# [12] = system: Human immunodeficiency virus 1; test: Antiviral activity against HIV1 isolate 217 harboring reverse transcriptase D67N/K70E/M184V mutant gene by phenosense assay relative to wild type; format: functional; in short: as §2
# [13] = system: Human immunodeficiency virus 1; test: Antiviral activity against HIV1 isolate 071 harboring reverse transcriptase 65R/S68N/184V mutant gene by phenosense assay; format: functional, organism-based; conditions: Human immunodeficiency virus 1, isolate 071; in short: as §1
# [14] = system: Human immunodeficiency virus 1; test: Antiviral activity against HIV1 isolate 070 harboring reverse transcriptase 65R/S68G mutant gene by phenosense assay; format: functional, organism-based; conditions: Human immunodeficiency virus 1, isolate 070; in short: as §1
# [15] = system: Human immunodeficiency virus 1; test: Antiviral activity against HIV1 isolate 157 harboring reverse transcriptase L74V/M184V mutant gene by phenosense assay; format: functional, organism-based; conditions: Human immunodeficiency virus 1, isolate 157; in short: as §1
# [16] = system: Human immunodeficiency virus 1; test: Antiviral activity against HIV1 71361-1 harboring reverse transcriptase 65R mutant gene infected in human PBMC by ELISA; format: functional, organism-based; conditions: Human immunodeficiency virus 1, 71361-1; in short: as §3
# [17] = system: Human immunodeficiency virus 1; test: Antiviral activity against HIV1 isolate 220 harboring reverse transcriptase K70E/M184V mutant gene by phenosense assay; format: functional, organism-based; conditions: Human immunodeficiency virus 1, isolate 220; in short: as §2
# [18] = system: Human immunodeficiency virus 1; test: Antiviral activity against HIV1 isolate 217 harboring reverse transcriptase D67N/K70E/M184V mutant gene by phenosense assay; format: functional, organism-based; conditions: Human immunodeficiency virus 1, isolate 217; in short: as §2
# [19] = system: Human immunodeficiency virus 1; test: Antiviral activity against HIV1 isolate 211 harboring reverse transcriptase D67N/K70R/T215F/K219E/M184V mutant gene by phenosense assay relative to wild type; format: functional; in short: as §2
# [20] = system: Human immunodeficiency virus 1; test: Antiviral activity against HIV1 isolate 206 harboring reverse transcriptase D67N/K70R mutant gene by phenosense assay; format: functional, organism-based; conditions: Human immunodeficiency virus 1, isolate 206; in short: as §2
# [21] = system: Human immunodeficiency virus 1; test: Antiviral activity against HIV1 isolate 058 harboring reverse transcriptase M41L/D67N/K70R/L210W/T215F/K219Q mutant gene by phenosense assay relative to wild type; format: functional; in short: as §1
# [22] = system: Human immunodeficiency virus 1; test: Antiviral activity against HIV1 isolate 063 harboring reverse transcriptase M41L/D67N/K70R/M184V/L210W/T215Y/K219E mutant gene by phenosense assay relative to wild type; format: functional; in short: as §1
# [23] = system: Human immunodeficiency virus 1; test: Antiviral activity against HIV1 isolate 058 harboring reverse transcriptase M41L/D67N/K70R/L210W/T215F/K219Q mutant gene by phenosense assay; format: functional, organism-based; conditions: Human immunodeficiency virus 1, isolate 058; in short: as §1
# [24] = system: Human immunodeficiency virus 1; test: Antiviral activity against HIV1 isolate 162 harboring reverse transcriptase A62V/V75I/F77L/Y115F/F116Y/Q151M/M184V mutant gene by phenosense assay relative to wild type; format: functional; in short: as §1
# [25] = system: Human immunodeficiency virus 1; test: Antiviral activity against HIV1 isolate 153 harboring reverse transcriptase L74V mutant gene by phenosense assay relative to wild type; format: functional; in short: as §1
# [26] = system: Human immunodeficiency virus 1; test: Antiviral activity against HIV1 isolate 174 harboring reverse transcriptase M184V mutant gene obtained as site-directed mutant of NL4-3 by phenosense assay; format: functional, organism-based; conditions: Human immunodeficiency virus 1, isolate 174; in short: as §1
# [27] = system: Human immunodeficiency virus 1; test: Antiviral activity against HIV1 1617-1 harboring reverse transcriptase 69K/70G/75I/77L/116Y/151M/184V mutant gene infected in human PBMC by ELISA; format: functional, organism-based; conditions: Human immunodeficiency virus 1, 1617-1; in short: as §3
# [28] = system: Human immunodeficiency virus 1; test: Antiviral activity against HIV1 isolate 160 harboring reverse transcriptase S68G/V75(I/T)/F77L/Y115F/F116Y /Q151M mutant gene by phenosense assay; format: functional, organism-based; conditions: Human immunodeficiency virus 1, isolate 160; in short: as §1
# [29] = system: Human immunodeficiency virus 1; test: Antiviral activity against HIV1 isolate 067 harboring reverse transcriptase A62V/D67G/T69SVG/V75I/T215I mutant gene by phenosense assay; format: functional, organism-based; conditions: Human immunodeficiency virus 1, isolate 067; in short: as §1
# [30] = system: Human immunodeficiency virus 1; test: Antiviral activity against HIV1 NL 4-3 expressing wild type reverse transcriptase infected in human PBMC by ELISA; format: functional, organism-based; conditions: Human immunodeficiency virus 1, NL 4-3
# In short: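 Fresh donor PBMCs, HIV- and HBV-seronegative, were stimulated with 4 μg/ml PHA for 48 to 72 h and kept on 20 U/ml rhIL-2. Cells pooled from at least two donors were seeded at 5 × 10^4 per well and infected at MOI ~0.1. Nine compound concentrations were run in triplicate wells for 7 days.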
smiles,measurement,setting,value
Cc1cn([C@H]2C[C@H](N=[N+]=[N-])[C@@H](CO)O2)c(=O)[nH]c1=O [ZIDOVUDINE],fold change (FC),[1],58
same,fold change (FC),[2],20
same,fold change (FC),[3],0.41
same,EC50,[4],1600 nM
same,fold change (FC),[5],0.5
same,fold change (FC),[6],93
same,EC50,[7],87 nM
same,fold change (FC),[8],0.44
same,fold change (FC),[9],0.51
same,EC50,[10],100 nM
same,EC50,[11],180 nM
same,fold change (FC),[12],0.15
same,EC50,[13],11 nM
same,EC50,[14],12 nM
same,EC50,[15],6 nM
same,EC50,[16],2.7 nM
same,EC50,[17],4 nM
same,EC50,[18],4 nM
same,fold change (FC),[19],7
same,EC50,[20],770 nM
same,fold change (FC),[21],350
same,fold change (FC),[22],59
same,EC50,[23],9600 nM
same,fold change (FC),[24],150
same,fold change (FC),[25],0.41
same,EC50,[26],9 nM
same,EC50,[27],> 340 nM
same,EC50,[28],2500 nM
same,EC50,[29],> 25000 nM
same,EC50,[30],0.53 nM
